Source: PubChem (several laboratories)
In the library only some 3.1% were active in any assay of this set; here they are far more common.
HSF1 inh: HSF1 inhibitors in luciferase reporter cells, primary screen, cell-based, NIH3T3, luminescence; NIH3T3-HGL HSE-luciferase, MG132-induced, luminescence 8 h; hits give low values; activity change, negative = inhibition, % at 7.5 µM (by protocol); actives 0.77% (n = 300,000); AID 2098, 2009;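 active = more than half of replicate wells show activity change below -50%, luminescence cut by over half; inconclusive = some wells, but at most half, below -50%; inactive = no replicate well below -50%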;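 also: luciferase reports HSF-1 transcriptional activity via heat shock element; 0% = median of DMSO wells and -100% = zero luminescence signal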
HSP90 inh: HSP90 inhibitors, primary screen, cell lysate, luminescence. Rabbit reticulocyte lysate, luciferase refolding luminescence, 3 h. inhibition, % at 5.6 µM. actives 0.91% (n = 290,000). AID 1789, 2009;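 active = inhibition above the screen-wide mean plus 3 SD, computed separately per campaign, cut at about 16% in these data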;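 also: 0% = DMSO wells and 100% = 60 µM geldanamycin wells; inhibitors lower the luminescence because luciferase stays unfolded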
Tb hexokinase: Trypanosoma brucei hexokinase 1 inhibitors, primary screen, biochemical, G6PDH-coupled NADH absorbance, MLSCN library. inhibition, % at 10 µM. recombinant TbHK1, G6PDH-coupled NADH A340. hexokinase 1 [Trypanosoma brucei]. actives 0.11% (n = 220,000);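 active = inhibition of 50% or more in the single-dose primary screen; inactive = inhibition below 50%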
HSF1 activator: HSF-1 activators, primary screen, NIH3T3-HGL cells, MG132 stress, luminescence, single point; NIH3T3-HGL HSF-1 luciferase reporter, 8 h; 100% = twice DMSO control signal; activation, % at 9 µM; actives 1.7% (n = 300,000); AID 504408, 2011;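 active = mean replicate activation of at least 50% with a set share of replicates each reaching 50%; inconclusive = only one of those two conditions met; inactive = mean below 50% and too few replicates reaching it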;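 also: 0% = median of the neutral control wells and 100% = twice that signal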
Hsp70 activator: Hsp70 transcriptional activators, primary screen, cell-based, HeLa, Hsp70 promoter luciferase, luminescence, 10 µM; actives 0.04% (n = 200,000); HeLa Hsp70 promoter luciferase reporter; scaled: vehicle 0, proteasome-inhibitor control 100%; activation, % at 10 µM; AID 1203, 2008;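 active = activation above the mean across all tested compounds plus 3 SD, cutoff set per campaign, cut at about 5.5% in these data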;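 also: 100% = MG132 at 30 µM as the positive control and 0% = DMSO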
HKDC1 inhibitor: HKDC1 hexokinase inhibitors, primary screen, biochemical, fluorescence, uHTS; recombinant HKDC1, G6PDH/diaphorase resazurin coupled fluorescence; inhibition, % at 20 µM; actives 0.16% (n = 340,000); AID 493160, 2011;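 active = inhibition above about 35% when tested at 20 µM, limit read from the data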;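 also: plate controls were DMSO wells with enzyme for no effect and DMSO wells lacking enzyme for full effect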
Target sequence (Q2TB90 whole entry, looked up): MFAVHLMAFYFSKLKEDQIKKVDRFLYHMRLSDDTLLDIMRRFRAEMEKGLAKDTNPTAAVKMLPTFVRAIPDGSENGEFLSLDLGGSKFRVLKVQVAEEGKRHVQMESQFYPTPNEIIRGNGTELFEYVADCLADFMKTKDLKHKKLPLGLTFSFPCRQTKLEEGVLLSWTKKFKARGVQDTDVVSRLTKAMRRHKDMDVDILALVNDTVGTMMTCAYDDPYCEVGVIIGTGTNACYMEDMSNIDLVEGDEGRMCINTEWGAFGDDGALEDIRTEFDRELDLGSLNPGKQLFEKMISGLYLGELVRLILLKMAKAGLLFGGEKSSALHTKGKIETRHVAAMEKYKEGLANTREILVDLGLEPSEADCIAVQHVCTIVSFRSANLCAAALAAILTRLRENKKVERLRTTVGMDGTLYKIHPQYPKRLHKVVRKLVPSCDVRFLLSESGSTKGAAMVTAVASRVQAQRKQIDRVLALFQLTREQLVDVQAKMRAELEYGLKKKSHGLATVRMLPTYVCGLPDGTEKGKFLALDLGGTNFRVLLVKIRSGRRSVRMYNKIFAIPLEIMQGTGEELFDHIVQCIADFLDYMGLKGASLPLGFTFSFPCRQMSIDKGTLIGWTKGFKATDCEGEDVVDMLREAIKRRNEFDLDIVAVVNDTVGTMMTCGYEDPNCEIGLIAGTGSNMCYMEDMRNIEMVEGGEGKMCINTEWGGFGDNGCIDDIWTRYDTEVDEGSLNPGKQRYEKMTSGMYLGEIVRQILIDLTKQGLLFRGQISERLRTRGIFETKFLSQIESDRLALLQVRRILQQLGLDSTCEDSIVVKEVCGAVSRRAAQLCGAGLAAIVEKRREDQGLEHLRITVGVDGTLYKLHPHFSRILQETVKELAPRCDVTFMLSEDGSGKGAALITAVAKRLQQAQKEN
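Test system: recombinant HKDC1 (HK5) hexokinase enzyme, produced in-house; Amount: enzyme 5 µg/mL final; Buffer or medium: Tris pH 8.0 buffer with MgCl2, Tween-20, BSA, BME; Reagent: glucose and ATP substrates; Doses: 20 µM test compound, 1% DMSO; Incubation: 90 min reaction incubation at room temperature, dark; Detection: resorufin fluorescence at 613 nm.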
An asterisk follows results filed as active; ? = inconclusive; / = no result shown.

SMILES | HSF1 inh | HSP90 inh | Tb hexokinase | HSF1 activator | Hsp70 activator | HKDC1 inhibitor
Cc1ccc(C)c2[nH]c(=O)c(CN(Cc3cccs3)C(=S)NCc3ccco3)cc12 | 48 | 4 | -4 | 77* | 0 | -8
N#Cc1ccc(Cl)cc1NC(=O)COC(=O)c1ccc(S(=O)(=O)N2CCCC2)cc1 | 11 | 2 | -5 | 55* | 0 | 1
COc1ccc(C(C(=O)NC2CCCCC2)N(C(=O)CCl)c2cccc(Cl)c2)cc1 (centres undefined) | -90* | 1 | 4 | -90 | 0 | 14
COc1ccc(C(=O)N2CCC3(CC2)NCCc2[nH]cnc23)cc1 | -11 | -4 | / | 5 | / | 0
CCOc1ncccc1C(=O)NCCc1c[nH]c2ccccc12 | 51 | -2 | / | 89* | / | -2
CC(=O)N1CCN(S(=O)(=O)c2ccc3c(c2)CCC(=O)N3)CC1 | / | / | / | / | / | 3
CCC(=O)OCCNc1cc(Sc2nc3ccccc3s2)c2nonc2c1[N+](=O)[O-] | 31 | 4 | 3 | 85* | 0 | 14
CC(NC(=O)COC(=O)c1ccc(Br)o1)c1ccccc1 (centres undefined) | / | / | / | / | / | -5
CC(=O)Nc1ccc2c(c1)N(S(=O)(=O)c1cccs1)CCC2 | 9 | / | / | 7 | / | -4
CNC(=S)Nc1cccc(C(C)=O)c1 | -1 | -3 | -6 | 4 | 0 | -8
COc1ccc(-c2nc(-c3ccccc3)c(-c3cccs3)[nH]2)cc1OC | 16 | 1 | -34 | 51* | 0 | 17
CCN(C(=O)COC(=O)CCC(=O)c1cccs1)c1c(N)n(Cc2ccccc2)c(=O)[nH]c1=O | -9 | / | / | -24 | / | -4
O=C(c1ccc(CS(=O)c2ccccc2Cl)o1)N1CCN(c2ccccn2)CC1 (centres undefined) | -3 | -4 | / | -6 | / | -2
CC(C)C(=O)N1CCN(c2ccccc2NC(=O)c2ccc([N+](=O)[O-])o2)CC1 | 41 | 7 | / | 80* | / | 3
Cc1nnc(N/N=C/c2ccc(Br)cc2)n1N | 40 | 0 | / | 52* | / | 7
CC1OC(Nc2ccc(N=Nc3ccccc3)cc2)C(O)C(O)C1O (centres undefined) | 3 | -2 | -22 | 22 | 0 | -9
Cc1cc(N/N=C/c2ccc([N+](=O)[O-])o2)nc2ccccc12 | 43 | 6 | -18 | 65* | 0 | -8
OCCC1CN(Cc2cccc(-n3cccn3)c2)CCN1Cc1ccccc1 (centres undefined) | -65* | 4 | 1 | -67 | 0 | -3
CC(=O)c1ccc(NC(=O)C(C)n2nc(-c3ccccc3)c3cc(Cl)ccc32)cc1 (centres undefined) | -67* | 2 | -6 | -73 | 0 | 9
CCN(CC(=O)NCC1CCCO1)S(=O)(=O)c1ccc2ccccc2c1 (centres undefined) | -1 | 2 | / | 29 | / | -6
Cc1ccc(NC(=O)c2ccc(Cn3cc(Br)cn3)o2)cc1 | 160 | 6 | -2 | 226* | 0 | 0
CC(=O)c1ccc(C(=O)NC2CCCN(Cc3ccccc3F)C2)s1 (centres undefined) | -3 | 4 | / | 2 | / | -4
O=C(CNC(=O)c1ccccc1Cl)OCC(=O)N1CCc2ccccc21 | 27 | -4 | 6 | 55* | 0 | -2
Fc1ccc(-n2cc(-c3ccccc3)c3c(N4CCOCC4)ncnc32)cc1 | -52* | -2 | -1 | -58 | 0 | 1
O=C(CSC(=S)N1CCOCC1)Nc1nc(-c2ccccc2)c(-c2ccccc2)o1 | -61* | 2 | -2 | -64 | 0 | 11
SMILES | HSF1 inh | HSP90 inh | Tb hexokinase | HSF1 activator | Hsp70 activator | HKDC1 inhibitor
O=[N+]([O-])c1ccc(N/N=C/c2ccccc2O)cc1 | 70 | -9 | / | 73* | / | 2
Cc1ccc(CCNS(=O)(=O)c2cc(Br)cnc2N)cc1 | 3 | -5 | / | 15 | / | -2
CN=CC1=C(O)c2ccccc2C1=O | 0 | 1 | -4 | -9 | 0 | -8
Cc1cc(-c2ccccc2)nc(Nc2nc3c(C)cccc3c(=O)[nH]2)n1 | / | / | / | / | / | 4
N#CC1=C(N)Oc2cc(N)ccc2C1c1ccccc1Cl (centres undefined) | -61* | 0 | / | -71 | / | 5
Cc1ccc(S(=O)(=O)N(C)c2ccc(OCC(=O)Nc3ccc(C(=O)N(C)C)cc3)cc2)cc1C | / | / | / | / | / | 0
O=C(NC1CCCc2ccccc21)c1cccc(F)c1 (centres undefined) | / | / | / | / | / | 2
CCN1C=C(C(C)=O)C(=O)CC1 | / | / | / | / | / | -2
Cc1nc(NC(=O)c2csc3ccccc23)sc1C | 31 | 4 | -6 | 61* | 0 | -7
O=C(Nc1ccc(C(=O)O)cc1)/C(=C\C=C\c1ccccc1)NC(=O)c1ccccc1Br | 0 | 0 | / | 13 | / | 0
O=C(c1ccco1)N1N=C(c2cccs2)CC1c1ccco1 (centres undefined) | 29 | 4 | -20 | 64* | 0 | -6
O=C(Nc1ccc(Cl)cc1Cl)C1=Cc2ccccc2OC1 | 32 | 2 | 3 | 53* | 1 | -1
CCOC(=O)C1=C(COC(=O)CNS(=O)(=O)c2ccc(NC(C)=O)cc2)NC(=O)NC1C (centres undefined) | / | / | / | / | / | -6
Cc1ccc2c(C)c(C(=O)N3CCCC(C(N)=O)C3)oc2c1C (centres undefined) | 10 | 1 | / | 19 | / | -6
COc1ccc(C(=O)C2CCCN(S(=O)(=O)c3ccc(C(C)=O)cc3)C2)c(C)c1 (centres undefined) | 0 | -2 | / | -17 | / | 0
CCCc1cc(=O)n2[nH]c(-c3ccc(C)cc3)cc2n1 | 23 | 1 | -1 | 44 | 0 | 1
Cc1cc2cc(C)c3nnc(SCC(=O)NCc4ccc5c(c4)OCO5)n3c2cc1C | 20 | -4 | -6 | 41 | 0 | 31
COc1ccc(-n2c(C)cc(C(=O)CN3C(=O)c4ccccc4C3=O)c2C)cc1 | 0 | -1 | 2 | 0 | 0 | 0
Cc1cccc(NC(=O)c2cc3ccccc3o2)c1 | 45 | 6 | 4 | 76* | 0 | -10
CCCOC(=O)c1cc(-c2ccc(C=O)o2)ccc1Cl | -8 | -2 | -22 | 10 | 0 | -7
Cc1ccc(Cn2ccc(-c3cnc(-c4ccccc4)s3)n2)cc1 | 24 | -2 | -5 | 45 | 0 | 1
O=C(COc1ccc(Br)cc1)Nc1ccc(-c2nnc(-c3ccco3)o2)cc1 | 28 | -2 | -27 | 51* | 1 | -1
O/N=C/c1ccccc1OCc1ccccc1F | 11 | -2 | -4 | 19 | 0 | -12
COCC(C)NC(=O)c1noc2c1CCc1cc(OC)ccc1-2 (centres undefined) | 49 | 3 | 9 | 71* | 0 | 11
N#Cc1cnc(Nc2ccc(F)cc2)nc1N | 31 | -1 | -5 | 72* | / | -5
CC(C)c1ccc(OCC(=O)Nc2ccccc2C(=O)N2CCOCC2)cc1 | -6 | -4 | / | 0 | / | -2
